Laboratory results reported in ChEMBL document CHEMBL1135527, “Synthesis and evaluation of 2'-substituted 4-(4'-carboxy- or 4'-carboxymethylbenzylidene)-N-acylpiperidines: highly potent and in vivo active steroid 5alpha-reductase type 2 inhibitors” (J Med Chem, 2002).
pIC50: −log10 of the molar value.

Legend:
[1] = molecular target: T1, 3-oxo-5-alpha-steroid 4-dehydrogenase 1 (Rattus norvegicus, UniProt P24008); experiment: Inhibition of Steroid 5-alpha-reductase type I from rat ventral prostate (RVP); format: tissue-based, Prostate gland
T1 sequence (P24008 whole entry): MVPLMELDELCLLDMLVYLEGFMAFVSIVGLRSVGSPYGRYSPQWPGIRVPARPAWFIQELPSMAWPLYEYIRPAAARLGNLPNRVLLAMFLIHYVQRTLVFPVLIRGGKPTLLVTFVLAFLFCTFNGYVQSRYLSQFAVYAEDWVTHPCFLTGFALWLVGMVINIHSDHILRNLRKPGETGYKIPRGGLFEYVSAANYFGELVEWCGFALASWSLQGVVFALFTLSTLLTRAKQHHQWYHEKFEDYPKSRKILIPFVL
Summary of the method: (§1)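 Rat ventral prostate 105000g pellet made in 20 mM phosphate pH 6.6 with […] and 1 mM DTT at 0–4 °C. About 250 μg protein incubated 30 min at 37 °C in 40 mM phosphate pH 6.6 with 200 μM NADPH, 0.21 μM [1,2-³H]testosterone and 2% DMSO. Ether extraction, radio-HPLC of T and DHT. % inhibition at 10 μM or IC50; duplicates.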

[2] = molecular target: T2, 3-oxo-5-alpha-steroid 4-dehydrogenase 2 (Homo sapiens, UniProt P31213); experiment: Inhibition of Steroid 5-alpha-reductase type 2 from human benign prostatic hyperplasia (BPH) tissue
T2 sequence (P31213 whole entry): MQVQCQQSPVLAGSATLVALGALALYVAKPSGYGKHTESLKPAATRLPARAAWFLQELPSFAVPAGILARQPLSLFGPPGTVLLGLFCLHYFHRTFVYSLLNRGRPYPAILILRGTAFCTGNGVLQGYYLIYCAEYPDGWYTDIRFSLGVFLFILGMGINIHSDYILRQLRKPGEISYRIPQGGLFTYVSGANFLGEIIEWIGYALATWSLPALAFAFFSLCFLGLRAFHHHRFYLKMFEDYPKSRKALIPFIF
Summary of the method: (§2)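 Human BPH prostate 105000g pellet (nuclei, mitochondria, microsomes) prepared in citrate buffer pH 5.5. Incubation of about 125 μg protein for 30 min at 37 °C in 40 mM citrate pH 5.5 with 100 μM NADPH, 0.21 μM [1,2-³H]testosterone and 2% DMSO. Reaction stopped with NaOH, steroids extracted with ether, T/DHT separated by radio-HPLC. Single 10 μM test or IC50; duplicates.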

[3] = molecular target: T3, 3-oxo-5-alpha-steroid 4-dehydrogenase 1 (Homo sapiens) (UniProt P18405); experiment: Inhibition of Steroid 5-alpha-reductase type I of human DU 145 prostatic tumor cell line, at 10 uM
T3 sequence (whole entry): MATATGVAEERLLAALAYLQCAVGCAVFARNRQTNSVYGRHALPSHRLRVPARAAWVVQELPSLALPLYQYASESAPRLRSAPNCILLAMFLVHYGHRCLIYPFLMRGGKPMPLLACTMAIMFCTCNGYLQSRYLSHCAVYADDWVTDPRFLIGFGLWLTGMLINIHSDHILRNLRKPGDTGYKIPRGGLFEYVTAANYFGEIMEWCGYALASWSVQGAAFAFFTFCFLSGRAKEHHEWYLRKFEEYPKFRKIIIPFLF
Summary of the method: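 Intact DU145 cells (type 1 source) seeded at 180 000/well and left to adhere overnight. Compound added in DMSO to complete medium, then 6 h at 37 °C in 5% CO2 with [³H]androstenedione, 5 nM. Medium extracted twice with ether, steroids separated by radio-HPLC. Product formed expressed as % of triplicate no-inhibitor controls; screened at 10 μM.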

[4] = molecular target: T4, 3-oxo-5-alpha-steroid 4-dehydrogenase 2 (Rattus norvegicus, UniProt P31214); experiment: (§3) Inhibition of Steroid 5-alpha-reductase type 2 of rat ventral prostate (RVP); format: tissue-based, Prostate gland
T4 sequence (P31214 whole entry): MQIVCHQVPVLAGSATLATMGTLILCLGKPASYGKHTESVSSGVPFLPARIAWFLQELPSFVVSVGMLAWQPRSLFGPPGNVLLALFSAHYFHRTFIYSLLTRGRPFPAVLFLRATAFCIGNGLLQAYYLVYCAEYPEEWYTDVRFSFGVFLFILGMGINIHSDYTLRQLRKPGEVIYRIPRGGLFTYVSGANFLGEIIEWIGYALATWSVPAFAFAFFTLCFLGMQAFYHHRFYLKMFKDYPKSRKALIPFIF
Summary of the method: (§4)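 Type 2 source: rat ventral prostate homogenized in citrate buffer pH 5.5, 105000g pellet. About 250 μg protein incubated 30 min at 37 °C in 40 mM citrate pH 5.5 with 200 μM NADPH, 0.21 μM [1,2-³H]testosterone and 2% DMSO. NaOH stop, ether extraction, radio-HPLC of T/DHT. Result given as % inhibition at 10 μM or IC50, run in duplicate.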

Rattus norvegicus [5] = experiment: Mean percentage of inhibition of the T-induced hypertrophic response was calculated according to the equation %inhibition = 100 x (Ct-D)/(Ct-Cc) at a dose 11.3 mg/kg by oral administration; format: functional
Summary of the method: (§5)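 Male rats castrated at 21 days old by scrotal incision under ether anaesthesia; eight groups of eight. One week later, testosterone propionate 1 mg/kg and test agent or vehicle in oil given once daily for 4 days. Testosterone and test agent were given by separate sc injections, or the test agent was given orally. Test doses 11.3–12.2 mg/kg, 10 times equimolar to finasteride 1 mg/kg.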

Rattus norvegicus [6] = experiment: In vivo ventral prostate weights in juvenile castrated rats treated with testosterone propionate (11.3 mg/kg) compound, by subcutaneous administration; format: functional, Prostate gland; summary of the method: as §5
Rattus norvegicus [7] = experiment: In vivo ventral prostate weights in juvenile castrated rats treated with testosterone propionate (11.3 mg/kg) compound, by oral administration; format: functional, Prostate gland; summary of the method: as §5
Rattus norvegicus [8] = experiment: Mean percentage of inhibition of the T-induced hypertrophic response was calculated according to the equation %inhibition = 100 x (Ct-D)/(Ct-Cc) at a dose 11.3 mg/kg by subcutaneous administration; format: functional; conditions: sc; summary of the method: as §5
[9] = molecular target: T5, 3-oxo-5-alpha-steroid 4-dehydrogenase 1 (Rattus norvegicus) (UniProt P24008); experiment: Inhibition of Steroid 5-alpha-reductase type I of rat ventral prostate (RVP); format: tissue-based; parameters: concentration or dose not given beside the values; conditions: Prostate gland, concentration not given here; summary of the method: as §1
T5 sequence (whole entry): T1 sequence (P24008 whole entry)

[10] = molecular target: T6, 3-oxo-5-alpha-steroid 4-dehydrogenase 2 (Rattus norvegicus) (UniProt P31214); experiment: as §3; parameters: concentration or dose not given beside the values; conditions: Prostate gland, concentration not given here; summary of the method: as §4
T6 sequence (whole entry): T4 sequence (P31214 whole entry)

[11] = molecular target: T7, 3-oxo-5-alpha-steroid 4-dehydrogenase 2 (Homo sapiens) (UniProt P31213); experiment: Percent of inhibition at 10 benign prostatic hyperplasia (BPH) tissue; conditions: concentration not given here; summary of the method: as §2
T7 sequence (whole entry): T2 sequence (P31213 whole entry)

Rattus norvegicus [12] = experiment: In vivo ventral prostate weights in juvenile castrated rats treated with testosterone propionate (11.3 mg/kg) + compound, by subcutaneous administration; format: functional, Prostate gland
Rattus norvegicus [13] = experiment: Mean percentage of inhibition of the T-induced hypertrophic response was calculated according to the equation %inhibition = 100 x (Ct-D)/(Ct-Cc) at a dose 1 mg/kg by subcutaneous administration; format: functional; conditions: sc; summary of the method: as §5
[14] = molecular target: T7, 3-oxo-5-alpha-steroid 4-dehydrogenase 2 (Homo sapiens); experiment: Percent of inhibition against Steroid 5-alpha-reductase type 2 of human uM; conditions: concentration not given here; summary of the method: as §2
Rattus norvegicus [15] = experiment: Mean percentage of inhibition of the T-induced hypertrophic response was calculated according to the equation %inhibition = 100 x (Ct-D)/(Ct-Cc) at a dose 12.2 mg/kg by subcutaneous administration; format: functional; conditions: sc; summary of the method: as §5
[16] = molecular target: 3-oxo-5-alpha-steroid 4-dehydrogenase 2 (Homo sapiens, UniProt P31213); experiment: In vitro inhibitory activity against Steroid 5-alpha-reductase type 2 of human benign prostatic hyperplasia (BPH) tissue; summary of the method: as §2

SMILES | pIC50 [2] | inhibition [3] | pIC50 [4] | inhibition [9] | inhibition [10] | further results
O=C(O)c1ccc(C=C2CCN(C(=O)C(c3ccccc3)c3ccccc3)CC2)c(F)c1 | 6.39 | 2% | 5.96 | – | – | pIC50 [1]: 5.96
O=C(O)c1ccc(C=C2CCN(C(=O)C(C3CCCCC3)C3CCCCC3)CC2)c(F)c1 | – | 12% | – | – | – | –
CCC(=O)O[C@H]1CC[C@H]2[C@@H]3CCC4=CC(=O)CC[C@]4(C)[C@H]3CC[C@]12C.O=C(O)c1ccc(C=C2CCN(C(=O)C(C3CCCCC3)C3CCCCC3)CC2)cc1 | – | – | – | – | – | inhibition in vivo at 11.3 mg/kg (Rattus norvegicus [5]): 36%; Weight (Rattus norvegicus [6]): 27.9 (mg of prostate) (100g of body weight)-1; Weight (Rattus norvegicus [7]): 31.6 (mg of prostate) (100g of body weight)-1; inhibition in vivo at 11.3 mg/kg (Rattus norvegicus [8]): 49%
O=C(O)c1cccc(C=C2CCN(C(=O)C(c3ccccc3)c3ccccc3)CC2)c1 | – | 6% | – | 49% | 43% | inhibition [11]: 57%
CC(C)(C)NC(=O)C1CC[C@@]2(C)[C@@H]3CC[C@H]4NC(=O)C=C[C@]4(C)[C@H]3CC[C@]12C.CCC(=O)O[C@H]1CC[C@H]2[C@@H]3CCC4=CC(=O)CC[C@]4(C)[C@H]3CC[C@]12C (some centres undefined) | – | – | – | – | – | Weight (Rattus norvegicus [12]): 20.5 (mg of prostate) (100g of body weight)-1; inhibition in vivo at 1 mg/kg (Rattus norvegicus [13]): 76%
O=C(O)c1ccc(OC2CCN(C(=O)N(c3ccccc3)c3ccccc3)CC2)cc1 | – | 10% | – | 53% | 50% | inhibition [14]: 68%
O=C(O)c1ccc(C=C2CCN(C(=O)C(C3CCCCC3)C3CCCCC3)CC2)cc1 | 7.22 | – | 7.10 | – | – | –
CCC(=O)O[C@H]1CC[C@H]2[C@@H]3CCC4=CC(=O)CC[C@]4(C)[C@H]3CC[C@]12C.O=C(O)Cc1ccc(C=C2CCN(C(=O)C(C3CCCCC3)C3CCCCC3)CC2)c(F)c1 | – | – | – | – | – | inhibition in vivo at 12.2 mg/kg (Rattus norvegicus [15]): 55%; Weight (Rattus norvegicus [6]): 26.4 (mg of prostate) (100g of body weight)-1
O=C(O)Cc1ccc(C=C2CCN(C(=O)C(C3CCCCC3)C3CCCCC3)CC2)c(F)c1 | 8.15 | – | 7.42 | – | – | pIC50 [1]: 5.49
O=C(O)c1ccc(C=C2CCN(C(=O)C34CC5CC(CC(C5)C3)C4)CC2)cc1 | 6.59 | 44% | 5.60 | – | – | pIC50 [1]: 5.25
O=C(O)c1ccc(OC2CCN(C(=O)C(c3ccccc3)c3ccccc3)CC2)cc1 | – | – | – | 62% | 58% | pIC50 [16]: 5.89
COc1cc(C(=O)O)ccc1C=C1CCN(C(=O)C(c2ccccc2)c2ccccc2)CC1 | 5.46 | 8% | 6.03 | – | – | pIC50 [1]: 5.72
COc1cc(C(=O)O)ccc1C=C1CCN(C(=O)C23CC4CC(CC(C4)C2)C3)CC1 | 5.92 | 10% | – | 52% | 51% | –
O=C(O)c1cccc(C=C2CCN(C(=O)C(C3CCCCC3)C3CCCCC3)CC2)c1 | – | – | – | 35% | 25% | pIC50 [16]: 6.15
